Measurements of several laboratories.
Each line is one published result; the experiments were not run side by side. ≈ marks a conversion by molar mass, not a printed value.
Observed: cell growth or viability

| Structure (SMILES) | cell line | method | concentration | time | quantity | result |
| --- | --- | --- | --- | --- | --- | --- |
| O=C(/C=C/c1cccc(C(=O)NO)c1)NO | HBL1 | ATP luminescence | 0.5 µM | 5 days | viability | 89.6% |
| OCc1ccc(-c2nn(Cc3ccccc3)c3ncccc23)o1 | RBE | ATP luminescence | 46 µM | 72 h | inhibition | 51% |
| O=C(CCCCCCSc1ccc2ccccc2c1)NO | HBL1 | ATP luminescence | 1 µM | 5 days | viability | 98.6% |
| OCc1ccc(-c2nn(Cc3ccccn3)c3ccccc23)o1 | RBE | ATP luminescence | 46 µM | 72 h | inhibition | 70% |
| O=C(CCCCCCC(=O)Nc1ccccc1)NO | HBL1 | ATP luminescence | 1 µM | 5 days | viability | 10.7% |
| NCCC(=O)Nc1ccccc1/N=c1\cc(-c2ccc3nc(N)oc3c2)oc2ccccc12 | MDA-MB-468 | CCK-8 | 1 µM |  | inhibition | 47.2% |
| COCCN(Cc1ccc(F)cc1)c1ccc(CO)c(Cl)c1 | RBE | ATP luminescence | 46 µM | 72 h | inhibition | 75% |
| O=C(Nc1nccs1)c1ccc(-c2nc3ccc4[nH]ncc4c3c3c2CCCC3)cc1 | MV4-11 | resazurin |  | 72 h | GI50 | 0.743 µM |
| C[C@H](Nc1ccc2c(c1)OCCn1cc(N3C(=O)OC[C@H]3C(F)F)nc1-2)C(N)=O | IM95 | ATP luminescence |  | 5 days | EC50 | 0.388 µM |
| CNCCC(=O)Nc1ccccc1/N=c1\cc(-c2ccc3nc(N)oc3c2)oc2ccccc12 | MDA-MB-468 | CCK-8 | 1 µM |  | inhibition | 40.6% |
| CC(=O)OC[C@H]1O[C@@H](n2cnc(N)nc2=O)[C@H](OC(C)=O)[C@@H]1OC(C)=O | HBL1 | ATP luminescence | 0.5 µM | 5 days | viability | 111% |
| NCC(=O)Nc1ccccc1/N=c1\cc(-c2ccc3c(c2)OCO3)oc2c(N)cccc12 | MDA-MB-468 | CCK-8 | 1 µM |  | inhibition | -4.61% |
| CN(C)CCNC(=O)c1ccc(-c2nc3ccc4[nH]ncc4c3c3c2CC(F)(F)CC3)cc1 | MV4-11 | resazurin |  | 72 h | GI50 | 0.112 µM |
| OCc1ccc(N(Cc2ccc(F)cc2)Cc2ccc(F)cc2)cc1Cl | RBE | ATP luminescence | 46 µM | 72 h | inhibition | 78% |
| O=C(NO)c1ccc(CC(=O)N(CCO)c2ccccc2)cc1 | HBL1 | ATP luminescence | 1 µM | 5 days | viability | 107% |
| OCCc1ccc(-c2nn(Cc3ccccc3)c3ccccc23)o1 | RBE | ATP luminescence | 46 µM | 72 h | inhibition | 21% |
| O=C(Nc1ccc(Cl)cc1)C1CCCN(C(=O)c2cc(C(F)(F)F)cc(C(F)(F)F)c2)C1 (racemic) | HBL1 | ATP luminescence | 0.5 µM | 5 days | viability | 98.8% |

| Structure (SMILES) | cell line | method | concentration | time | quantity | result |
| --- | --- | --- | --- | --- | --- | --- |
| CCN(CC)CCNC(=O)c1ccc(-c2nc3ccc4[nH]ncc4c3c3c2CCCC3)cc1 | MV4-11 | resazurin |  | 72 h | GI50 | 0.44 µM |
| COCCC(=O)Nc1ccccc1/N=c1\cc(-c2ccc3c(c2)OCO3)oc2ccccc12 | MDA-MB-468 | CCK-8 | 1 µM |  | inhibition | 2.51% |
| COc1cnccc1Cn1nc(-c2ccc(CO)o2)c2ccccc21 | RBE | ATP luminescence | 46 µM | 72 h | inhibition | 85% |
| O=C(Nc1cccc(Br)c1)c1cccc(S(=O)(=O)N2CCCCCC2)c1 | HBL1 | ATP luminescence | 0.1 µM | 5 days | viability | 134% |
| Cc1n[nH]c2ccc3nc(-c4ccc(C(=O)N(C)CCN(C)C)nc4)c4c(c3c12)CCCCC4 | MV4-11 | resazurin |  | 72 h | GI50 | 1.1 µM |
| CC(=O)ON=C1C=CC(=C(C#N)c2ccccc2)C=C1 | human Fibroblast | MTT |  | 72 h | IC50 | 19.6 mg/L (≈ 74 µM) |
| C[C@H](N)C(=O)Nc1ccccc1/N=c1\cc(-c2ccc3c(c2)OCCO3)oc2c([N+](=O)[O-])cccc12 | MDA-MB-468 | CCK-8 | 1 µM |  | inhibition | 1.9% |
| CC1c2ccccc2CCN1c1ccc(CO)c(Cl)c1 (stereo not drawn) | RBE | ATP luminescence | 46 µM | 72 h | inhibition | 91% |
| O=C(NC1CC1)c1ccc(-c2nc3ccc4[nH]ncc4c3c3c2CCCC3)cc1 | MV4-11 | resazurin |  | 72 h | GI50 | 0.481 µM |
| Oc1cccc(-c2nc(N3CCOCC3)c3oc4ncccc4c3n2)c1 | MDA-MB-468 | CCK-8 | 1 µM |  | inhibition | 2.69% |
| CN(C)CC1(NC(=O)c2ccc(-c3nc4ccc5[nH]ncc5c4c4c3CCCC4)cc2)CC1 | MV4-11 | resazurin |  | 72 h | GI50 | 0.536 µM |
| OCc1ccc(-c2nn(Cc3ccccc3)c3ccncc23)o1 | RBE | ATP luminescence | 46 µM | 72 h | inhibition | 47% |
| Cc1n[nH]c2ccc3nc(-c4ccc(C(=O)N(C)CCN(C)C)cn4)c4c(c3c12)CCCCC4 | MV4-11 | resazurin |  | 72 h | GI50 | 0.713 µM |
| COc1ccc2/c(=N/c3ccccc3NC(=O)CN)cc(-c3ccc4c(c3)OCCO4)oc2c1 | MDA-MB-468 | CCK-8 | 1 µM |  | inhibition | 15.2% |
| Cc1n[nH]c2ccc3nc(-c4ccc(C(=O)NCCN(C)C)cc4F)c4c(c3c12)CCCCC4 | MV4-11 | resazurin |  | 72 h | GI50 | 0.088 µM |
| CCNc1nc2ccc(-c3c/c(=N\c4ccccc4NC(=O)CCN)c4ccccc4o3)cc2o1 | MDA-MB-468 | CCK-8 | 1 µM |  | inhibition | 31.4% |
